Measurements: ChEMBL document CHEMBL1141858, “Lichen metabolites. 2. Antiproliferative and cytotoxic activity of gyrophoric, usnic, and diffractaic acid on human keratinocyte growth” (J Nat Prod, 1999)

What was measured:
HaCaT [1] = experiment: Antiproliferative activity against human HaCaT cells; format: functional, cell-based
Procedure, shortened: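 HaCaT keratinocytes were seeded at 2.5 × 10^4 per well in DMEM and grown 24 h. Cells were trypsinized (0.5% trypsin, 0.2% EDTA, 20 min, 37 °C) and counted by phase contrast microscopy. Inhibition was taken relative to vehicle (n = 3). IC50 was interpolated from a log concentration-response using ≥4 concentrations.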

HaCaT [2] = experiment: Growth inhibition of human HaCaT cells assessed as lactate dehydrogenase release at 2 uM after 4 hrs by UV method; format: functional
Procedure, shortened: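 HaCaT cells were exposed to compound at 2 µM for 4 h at 37 °C. Extracellular LDH activity in the medium was measured by the UV method with pyruvate and NADH. Values were compared against vehicle controls (n = 3).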

SMILES	IC50 (HaCaT [1]) [nM]	Activity (HaCaT [2]) [mU/mL]
CC(=O)C1=C(O)C=C2Oc3c(C(C)=O)c(O)c(C)c(O)c3[C@@]2(C)C1=O [(+)-USNIC ACID]	2100	168
O=C1c2c(O)cccc2Cc2cccc(O)c21 [ANTHRALIN]	700	294
COC(=O)c1c(C)cc(OC(=O)c2c(C)cc(O)c(C=O)c2O)c(C)c1O [ATRANORIN]	> 5000	
COC(=O)c1c(C)cc(O)c(C)c1O [ATRARIC ACID]	> 5000	
COc1cc(C)c(C(=O)Oc2cc(C)c(C(=O)O)c(O)c2C)c(OC)c1C [DIFFRACTAIC ACID]	2600	136
CCOC(=O)c1c(C)cc(O)c(C=O)c1O [ETHYL HEMATOMMATE]	> 5000	
Cc1cc(OC(=O)c2c(C)cc(OC(=O)c3c(C)cc(O)cc3O)cc2O)cc(O)c1C(=O)O [GYROPHORIC ACID]	1700	138
C=C1C(=O)O[C@@H](CCCCCCCCCCCCC)[C@@H]1C(=O)O [PROTOLICHESTERINIC ACID]	> 5000	
